Results on 1 molecule are retold here after ChEMBL document CHEMBL3244177, “Synthesis and prostaglandin-like activity of 2-(trans-3-hydroxy-1-octenyl)-3-indoleheptanoic acid” (J Med Chem, 1978).

The source made the active and inactive calls. The rule behind the calls is not given here.

Holding throughout (format): tissue-based
Assay [1] is described as follows: Competitive inhibition of Prostaglandin receptor in rat stomach fundus strip assessed as inhibition of PGE1-induced contraction by kymography. In a few lines: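 Rat stomach fundus strip contractions to PGE1 11.3 × 10^-9 mol/L compared with and without analogue at 2.15–21.5 × 10^-6 mol/L. Stock in ethanol, diluted in Krebs. Kymograph with auxotonic lever, load 1 g baseline and 3 g maximal, 10-min dose cycle, 90 s contact. Approximate IC50 taken from the inhibition concentration-response curve in four preparations.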

Assay [2] is filed under the species Cavia porcellus. In words: Effect on Prostaglandin receptor-induced contraction in guinea pig ileum assessed as intrinsic activity at 0.8 ug by kymography relative to PGE1. Summed up:
(§1)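 Guinea-pig terminal ileum in a 3-mL oxygenated Tyrode bath at 30 °C with cyproheptadine 3 × 10^-9 mol/L. Dosed at 5-min intervals, 30 s contact, isotonic lever on a smoked drum. Final concentrations were 3.6–17.9 × 10^-7 mol/L for the compound and 0.94–18.8 × 10^-9 mol/L for PGE1 standards. Activity bracketed between two PGE1 doses, mean of five observations.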

The species entered for assay [3] is Rattus norvegicus. In words: Effect on Prostaglandin receptor-induced contraction in rat stomach fundus strip assessed as intrinsic activity at 2.0 ug by kymography relative to PGE1. In a few lines:
(§2)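 Rat fundus strips in Krebs, dosed once tone was constant. Final bath concentrations were 2.70–13.5 × 10^-7 mol/L for the compound and 0.70–14.0 × 10^-9 mol/L for PGE1 standards, from ethanol stocks. Auxotonic kymograph recording, 10-min cycle, 90 s contact. PGE1-like activity was bracketed between two PGE1 standard doses, mean of five observations per concentration.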

For assay [4], the species on record is Rattus norvegicus. In words: Effect on Prostaglandin receptor-induced contraction in rat stomach fundus strip assessed as intrinsic activity at 0.4 ug by kymography relative to PGE1. In a few lines: as §2
For assay [5], the species on record is Cavia porcellus. Kind of assay: Effect on Prostaglandin receptor-induced contraction in guinea pig ileum assessed as intrinsic activity at 1.6 ug by kymography relative to PGE1. In a few lines:
as §1

The species named for assay [6] is Rattus norvegicus. Kind of assay: Effect on Prostaglandin receptor-induced contraction in rat stomach fundus strip assessed as intrinsic activity at 1.6 ug by kymography relative to PGE1. Summed up:
as §2

For assay [7], the species on record is Rattus norvegicus. Kind of assay: Effect on Prostaglandin receptor-induced contraction in rat stomach fundus strip assessed as intrinsic activity at 0.8 ug by kymography relative to PGE1. Summed up:
as §2

The species named for assay [8] is Cavia porcellus. Kind of assay: Effect on Prostaglandin receptor-induced contraction in guinea pig ileum assessed as intrinsic activity at 0.4 ug by kymography relative to PGE1. In a few lines: as §1
The species entered for assay [9] is Rattus norvegicus. In words: Induction of Prostaglandin receptor-induced adenylate cyclase activation in rat liver homogenate assessed as increase in cAMP level at 6.7 to 13.4 x 10^-3 M after 10 mins relative to control. Summed up:
(§3)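 Rat liver homogenate adenylate cyclase, 10 min at 37 °C in Tris-HCl 0.1 mol/L pH 8.0 with ATP 4 × 10^-3, MgSO4 15 × 10^-3, GTP 5 × 10^-4, EGTA 1 × 10^-4 and theophylline 5 × 10^-3 mol/L. Stopped by 2 min boiling, then frozen, thawed and centrifuged. cAMP in the supernatant measured by the Brown method, saline blanks, four replicates.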

The species entered for assay [10] is Rattus norvegicus. In words: Induction of Prostaglandin receptor-induced adenylate cyclase activation in rat liver homogenate assessed as increase in cAMP level at equimolar dose of 2.8 x 10^-5 mol/L PGE1 after 10 mins relative to control. In a few lines: as §3
Assay [11] is filed under the species Cavia porcellus. In words: Effect on Prostaglandin receptor-induced contraction in guinea pig ileum assessed as intrinsic activity at 2.0 ug by kymography relative to PGE1. In a few lines: as §1
Assay [12] is filed under the species Rattus norvegicus. In words: Inhibition of Prostaglandin receptor-induced adenylate cyclase activation in rat liver homogenate assessed as cAMP level at 6.7 to 13.4 x 10^-3 M after 10 mins relative to control.

As to `CCCCCC(O)/C=C/c1[nH]c2ccccc2c1CCCCCCC(=O)O` (configuration not stated), the concentration for half-maximal inhibition (IC50) in assay [1] came to 11.8 µM. Moreover, the Intrinsic activity in the assay filed under Cavia porcellus [2] was 0.0029; in the assay listed under Rattus norvegicus [3], 0.00055; in the assay listed under Rattus norvegicus [4], 0.00075; in the assay filed under Cavia porcellus [5] it was 0.0014; in the assay listed under Rattus norvegicus [6] it was 0.00056; in the assay listed under Rattus norvegicus [7] it was 0.00075. The Intrinsic activity amounted to 0.004 in the assay listed under Cavia porcellus [8] and 0.0057 in the assay listed under Cavia porcellus [11]. Besides, the outcome in the assay listed under Rattus norvegicus [9] was Active. The result in the assay listed under Rattus norvegicus [10] was inactive. In addition, the inhibition in the assay listed under Rattus norvegicus [12] was determined as 40%.
